{"source": "ChEMBL document CHEMBL4308845", "about": "“Allosteric Activation of Striatal-Enriched Protein Tyrosine Phosphatase (STEP, PTPN5) by a Fragment-like Molecule” (J Med Chem, 2019)", "key": {"Homo sapiens [1]": {"organism": "Homo sapiens", "assay": "Binding affinity to human STEP46 (197 to 565 residues) expressed in Escherichia coli BL21(DE3) assessed as increase in melting temperature at 500 uM by SYPRO Orange dye based DSF", "procedure,_shortened": "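STEP46 at 5 μM with 25× SYPRO Orange and 500 μM ligand (1% DMSO) in 20 mM HEPES pH 7.5, 50 mM NaCl, 1 mM TCEP, in duplicate. Heated 25 to 95 °C at 1 °C/min with reads every 0.5 °C. Tm taken from the minimum of the first-derivative curve; ΔTm relative to DMSO.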"}, "Homo sapiens [2]": {"organism": "Homo sapiens", "assay": "Activation of human STEP46 (197 to 565 residues) expressed in Escherichia coli BL21(DE3) using pFyn peptide substrate after 60 mins by RapidFire MS/MS assay relative to control", "procedure,_shortened": "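Unlabeled Fyn peptide with STEP46 (50 nM final) and compound (500 μM final) in 50 mM HEPES, 0.02% Brij35, 1 mM DTT; 1 h at room temperature. Stopped with sodium orthovanadate (12 μM final), internal standard peptide added, dephosphorylation quantified by RapidFire MS/MS using MRM in positive mode.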"}, "[3]": {"biological_target": "T1, Tyrosine-protein phosphatase non-receptor type 5 (Homo sapiens, UniProt P54829)", "T1 sequence (P54829 whole entry)": "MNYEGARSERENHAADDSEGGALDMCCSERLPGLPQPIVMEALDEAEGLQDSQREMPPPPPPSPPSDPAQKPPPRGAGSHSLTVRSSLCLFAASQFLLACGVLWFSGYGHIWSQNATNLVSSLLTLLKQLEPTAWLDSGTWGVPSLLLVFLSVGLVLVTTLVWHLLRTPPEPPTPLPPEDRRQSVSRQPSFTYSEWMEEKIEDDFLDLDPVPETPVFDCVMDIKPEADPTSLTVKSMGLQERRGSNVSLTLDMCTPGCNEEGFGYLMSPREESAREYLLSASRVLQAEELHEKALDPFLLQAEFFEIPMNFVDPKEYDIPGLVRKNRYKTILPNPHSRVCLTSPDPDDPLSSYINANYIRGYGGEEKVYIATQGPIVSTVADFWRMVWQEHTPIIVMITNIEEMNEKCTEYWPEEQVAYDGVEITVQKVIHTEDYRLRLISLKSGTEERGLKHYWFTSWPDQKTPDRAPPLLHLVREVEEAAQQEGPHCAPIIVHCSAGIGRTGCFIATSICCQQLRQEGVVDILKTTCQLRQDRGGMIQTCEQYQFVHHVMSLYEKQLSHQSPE", "assay": "Binding affinity to human STEP PTP domain (281 to 563 residues) expressed in Escherichia coli BL21(DE3) by ITC", "procedure,_shortened": "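Desalted STEP PTP domain in 10 mM HEPES, 200 mM NaCl, 0.5 mM TCEP, pH 7.5. 200 μM protein titrated with 18 × 2 μL injections of 2 mM ligand at 25 °C. Single-site model fit gave ΔH, n, ΔS and Ka; mean ± SD of three independent titrations.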"}, "Homo sapiens [4]": {"organism": "Homo sapiens", "assay": "Activation of human STEP46 (197 to 565 residues) expressed in Escherichia coli BL21(DE3) at 100 uM using biotin-pFyn peptide substrate after 60 mins by AlphaLISA assay relative to control", "procedure,_shortened": "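STEP46 (50 nM final) with biotinylated pFyn peptide (20 nM final) and compound in 1% DMSO, 60 min at room temperature in the dark. Detection by anti non-phospho Src/Tyr416 antibody in stop buffer containing 10 μM orthovanadate, plus protein A acceptor and streptavidin donor beads, 15 min each. % CTL computed against enzyme (100%) and no-enzyme (0%) controls.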"}}, "data": [{"smiles": "N=C(N)Nc1cc(C2CCNCC2)cc(C(F)(F)F)c1", "values": [{"measurement": "ΔTm", "setting": "Homo sapiens [1]", "result": 1.4, "unit": "°C"}, {"measurement": "Activity", "setting": "Homo sapiens [2]", "result": 28, "unit": "%"}, {"measurement": "Kd", "setting": "[3]", "result": 800, "unit": "µM"}, {"measurement": "Activity", "setting": "Homo sapiens [4]", "result": 33, "unit": "%"}]}]}
